Only some compounds are listed: those with a hit (about 2.6% of all), similar ones and a draw of the others.
S100A4 MyoIIA – inhibitors of human S100A4 binding to myosin IIA peptide. P26447. S100A4/TAMRA-MyoIIA peptide fluorescence polarization. inhibition, % at 10.7 µM. 0.14% of 360,000 active. AID 652163;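 active = mean inhibition of at least 70% across replicates, with every replicate also reaching that level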
Target sequence (P26447 whole entry, looked up): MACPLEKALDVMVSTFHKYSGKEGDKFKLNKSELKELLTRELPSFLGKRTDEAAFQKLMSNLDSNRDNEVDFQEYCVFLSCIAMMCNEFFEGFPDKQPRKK
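Test system: S100A4 monomer protein; Medium: HEPES pH 7.2 with CaCl2, KCl, NaCl, DTT, Triton; Probe or stimulus: TAMRA-labelled myosin IIA heavy-chain peptide probe, 5 nM; Doses: one dose per compound; Times: polarization read 5 min after assay mix addition, stable 5–60 min; Benchmarks: neutral control DMSO, positive control TFP.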
Vif imaging – blocks HIV Vif function. 0.35% of 340,000 active. HEK293T cells, Vif self-association by quenched fluorescence, imaging, 24 h. AID 602346. inhibition, % at 7.49 µM; in the data active = inhibition above about 50%, passing the limit was not always enough
miR-122 sensor – blocks miR-122 activity in Huh7 sensor cells; Huh7 miR-122 Renilla luciferase sensor, 48 h; neutral wells = 0, positive control = 100; activation (reporter increase), % at 12.5 µM; 0.3% of 340,000 active; AID 602342;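 active = mean replicate activation score at least 90 and every replicate individually at or above 90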;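 note: higher luciferase means less miR-122 activity so hits act as miR-122 inhibitors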
HIV Env fusion – HIV envelope-mediated fusion inhibition; HeLa-JRFL Env/CEM21 cell fusion, luciferase; inhibition, % at 12.3 µM; 1.1% of 360,000 active;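 active = mean replicate inhibition score of at least 50 and every replicate individually at or above 50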;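 note: 0% = plate neutral controls and 100% = maraviroc near 300 nM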
rRNA inh HTS – inhibits bacterial ribosomal RNA function over humanized ribosomes; E. coli WT GFP vs humanized-ribosome RFP mutants, fluorescence, 24 h; stronger effect = lower value; DMSO median 0, no signal -100; GFP signal change (wild-type ribosome), % (concentration not given with the values); 1.6% of 350,000 active;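 active = significant combined selectivity score with lowered wild-type GFP, culture density cut under 30%, mutant RFP and density less affected; inactive = any of these conditions unmet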
FN deposit inh – fibronectin deposition inhibition; AH1F fibroblasts, Alexa488-fibronectin deposition fluorescence, overnight; inhibition, % at 12.6 µM; 0.086% of 350,000 active;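 active = mean inhibition across replicates of 30% or more, regardless of how many single replicates reach that level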;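 note: positive control wells lacked labelled fibronectin entirely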
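Assay system: AH1F fibroblasts / Quantity: 10000 cells per well / Medium: DMEM plus 2% serum, read in PBS / Reagent: labelled fibronectin 24 nM / Dosing: single dose, pinned / Times: 1 h cell attachment, overnight exposure to compound and label / Signal: fluorescence, ex 485 nm, em 525 nm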
The depositor's hits bear a star; [ ] = another dose, or the depositor's remark.

N#Cc1ccc(-c2ccc3c(c2)[C@@H]2[C@@H](CCN2C(=O)c2ccncc2)[C@H](CO)N3)cc1 was read as S100A4 MyoIIA 10, miR-122 sensor -5[16.7 µM], rRNA inh HTS -4 and FN deposit inh 3.
`CN(C)C(=O)[C@@H]1[C@@H](CO)[C@@H]2Cn3c(ccc(-c4cccc(F)c4)c3=O)[C@@H]2N1C(=O)c1ccccn1` gave miR-122 sensor 2[16.7 µM] and rRNA inh HTS 1.
Screening Cc1cc2oc(C(=O)N3CCN(CCc4ccccn4)CC3)c(C)c2cc1C returned S100A4 MyoIIA -5, Vif imaging -21, miR-122 sensor -7, HIV Env fusion -6, rRNA inh HTS -28* and FN deposit inh -2.
For COc1ccc2c3c(n(C)c2c1)[C@H](CO)N(C(=O)NC1CCCC1)CC31CCN(C(C)=O)CC1 the results were S100A4 MyoIIA 6 and rRNA inh HTS 1.
`O=C1NC(CCc2ccccc2)C(=O)N1CCOc1ccccc1` (stereo not given) gave S100A4 MyoIIA 2, Vif imaging -2, HIV Env fusion -5, rRNA inh HTS -27* and FN deposit inh 1.
O=C(C[C@H]1C[C@@H]2c3cc(NC(=O)c4cccnc4)ccc3O[C@@H]2[C@@H](CO)O1)NCCN1CCCCC1 was read as S100A4 MyoIIA -1, miR-122 sensor 3[16.7 µM], HIV Env fusion -12[16.7 µM] and rRNA inh HTS 1.
c1ccc2c(C3=NNC(=NC4CC4)SC3)c[nH]c2c1 was read as Vif imaging -5, miR-122 sensor -10, HIV Env fusion 6 and FN deposit inh -9.
Screening C=CCN([C@H](C(=O)OC)C(C)C)S(=O)(=O)CCNCc1ccccc1 returned S100A4 MyoIIA -44, Vif imaging 0, miR-122 sensor -1, HIV Env fusion 62*, rRNA inh HTS 2 and FN deposit inh -10.
Screening COc1ccccc1C(=O)C1CCCN(C(=O)CCC(=O)c2ccccc2)C1 (stereo not given) returned S100A4 MyoIIA -4, Vif imaging 5, HIV Env fusion 14 and rRNA inh HTS -28*.
`COc1ccc(S(=O)(=O)Nc2ccc3c(c2)CC(=O)N([C@H](C)CO)C[C@@H](C)[C@@H](CN(C)CC2CCCCC2)O3)cc1` gave S100A4 MyoIIA 31, miR-122 sensor -6[16.7 µM], HIV Env fusion 5[16.7 µM] and rRNA inh HTS 4.
Cc1cccc(-c2nn(-c3ccccc3)cc2C(=O)Nc2cccc(S(=O)(=O)NC3=NCCC3)c2)c1 was read as S100A4 MyoIIA -4, Vif imaging -20, miR-122 sensor 152*, HIV Env fusion 2, rRNA inh HTS -3 and FN deposit inh -1.
Screening COc1cc(/C=C/C(=O)c2ccc([N+](=O)[O-])o2)ccc1O returned S100A4 MyoIIA 7, Vif imaging inactive, HIV Env fusion -297, rRNA inh HTS -24* and FN deposit inh -8.
Screening COC(=O)CC1(c2ccc(OC)cc2)C(=O)c2ccccc2C1=O returned S100A4 MyoIIA -1, Vif imaging 12, HIV Env fusion 9, rRNA inh HTS -26* and FN deposit inh -1.
`CCCNC(=O)N1C[C@H](O)COC[C@@H]2O[C@@H](CC(=O)N3CCN(C)CC3)CC[C@H]21` gave S100A4 MyoIIA 8, miR-122 sensor -5[16.7 µM], HIV Env fusion -13[16.7 µM], rRNA inh HTS 8 and FN deposit inh -1.
`COc1ccc(NC(=O)C2C(c3ccccc3)C2(Cl)Cl)cc1` (stereo not given) gave S100A4 MyoIIA 1, Vif imaging -8, HIV Env fusion -3, rRNA inh HTS -39* and FN deposit inh -5.
For Cc1ccc(S(=O)(=O)NCCC(=O)OCC(=O)Nc2cccc(Cl)c2)cc1 the results were S100A4 MyoIIA -6, Vif imaging 11, miR-122 sensor -10 and FN deposit inh -6.
`CCCNC(=O)N1[C@@H]2CN(C(=O)c3ccncc3)c3ccccc3[C@@H]2[C@@H]1CO` gave S100A4 MyoIIA -6, miR-122 sensor -4[16.7 µM], rRNA inh HTS 2 and FN deposit inh 0.
For Cc1[nH]n(-c2ccccc2)c(=O)c1C(c1cccc([N+](=O)[O-])c1)c1c(C)[nH]n(-c2ccccc2)c1=O the results were S100A4 MyoIIA 9, Vif imaging 0, rRNA inh HTS -46* and FN deposit inh 0.
For COc1ccc(CNC(=O)N(C)C[C@H]2OCc3ccccc3-c3c(n(C)c4ccccc34)C(=O)N([C@@H](C)CO)C[C@@H]2C)cc1 the results were S100A4 MyoIIA 5 and HIV Env fusion 58*[16.7 µM].
For CCc1cnc(N2[C@H](C#N)[C@H](c3ccc(C#Cc4ccccc4F)cc3)[C@@H]2CO)s1 the results were S100A4 MyoIIA -3, HIV Env fusion 10[16.7 µM], rRNA inh HTS 0 and FN deposit inh 11.
`OC(CSc1ccccn1)CC(O)c1ccccc1` (stereo not given) gave S100A4 MyoIIA 4 and HIV Env fusion -19[16.7 µM].
Cc1ccc(S(=O)(=O)N(C)C[C@H]2Oc3ccc(NC(=O)C4CCCCC4)cc3CC(=O)N([C@@H](C)CO)C[C@@H]2C)cc1 was read as S100A4 MyoIIA -5, miR-122 sensor 3[16.7 µM], HIV Env fusion 15[16.7 µM] and rRNA inh HTS -4.
Screening O=C(/C=C/c1cccs1)N1CCC2(CC1)Oc1ccc(Cl)cc1C(=O)C21CC(c2cccnc2)=NO1 (stereo not given) returned S100A4 MyoIIA -4, Vif imaging -11, miR-122 sensor 8, HIV Env fusion -121, rRNA inh HTS 13 and FN deposit inh 31*.
For C[C@@H]1CN([C@H](C)CO)C(=O)c2cc(NC(=O)CCCN(C)C)ccc2O[C@@H](C)CCCCO[C@H]1CN(C)C(=O)Nc1cccc2ccccc12 the results were S100A4 MyoIIA -23, miR-122 sensor -1[16.7 µM], HIV Env fusion 11[16.7 µM] and rRNA inh HTS 4.
Screening CC(C)OP(=O)(c1ccc(N(C)C)cc1)C(O)c1ccc(C(C)C)cc1 (stereo not given) returned S100A4 MyoIIA -5, Vif imaging -6, miR-122 sensor 6, HIV Env fusion 74*, rRNA inh HTS -2 and FN deposit inh -8.
For CCn1c2ccccc2c2cc(/C=N/n3c(-c4cc(C)[nH]n4)n[nH]c3=S)ccc21 the results were S100A4 MyoIIA -6, Vif imaging 4, HIV Env fusion 6, rRNA inh HTS -31* and FN deposit inh -1.
For O=C(NCC(F)(F)F)[C@@H]1[C@@H](CO)[C@@H]2Cn3c(cccc3=O)[C@@H]2N1C(=O)C1CC1 the results were S100A4 MyoIIA 10, HIV Env fusion -7[16.7 µM] and rRNA inh HTS 4.
`COc1ccc(Nc2cnn(-c3nc4ccccc4s3)c(=O)c2Cl)cc1` gave S100A4 MyoIIA -2, Vif imaging -9, miR-122 sensor 0, HIV Env fusion -16, rRNA inh HTS -25* and FN deposit inh -21.
